This note sets out measurements from ChEMBL document CHEMBL1159342, “Nitric oxide inhibitory isopimarane-type diterpenes from Orthosiphon stamineus of Indonesia” (J Nat Prod, 2003).

The test system of this assay is J774.1. Description: Inhibition of LPS-induced NO production in mouse J774.1 cells after 24 hrs. The format is functional, cell-based. As to conditions: J774.1, 24 h. The gist of the method:
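Cells harvested with trypsin, seeded at 1 × 10^5 cells/well, adhered 2 h at 37 °C under 5% CO2. Medium then replaced with fresh medium containing LPS (10 µg/mL) plus test compounds at indicated concentrations, 24 h. Nitrite in supernatant measured with Griess reagent (10 min, room temperature), absorbance 550 nm. Quantified against NaNO2 standard curve in medium, medium-only blank subtracted.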

Structures are written as SMILES.

For orientation: IC50 means the concentration needed to halve the response being measured. Higher therefore signals a need for much substance. In turn, `C[C@@H]1C[C@H]2[C@@H]3CCC4=CC(=O)C=C[C@]4(C)[C@@]3(F)[C@@H](O)C[C@]2(C)[C@@]1(O)C(=O)CO` [DEXAMETHASONE] gave an IC50 of 170 µM.
With `C=C[C@@]1(C)C[C@@H](OC(=O)c2ccccc2)[C@H]2[C@](O)(C1=O)[C@H](OC(C)=O)C[C@H]1C(C)(C)[C@H](O)[C@H](OC(C)=O)[C@H](OC(=O)c3ccccc3)[C@@]12C` [ORTHOSIPHOL A] the figure was 11.5 µM.
With `C=C[C@@]1(C)C[C@@H](OC(=O)c2ccccc2)[C@H]2[C@](O)(C1=O)[C@H](OC(C)=O)C[C@H]1C(C)(C)[C@H](OC(C)=O)[C@H](O)[C@H](OC(=O)c3ccccc3)[C@@]12C` [ORTHOSIPHOL B] the figure was 20.5 µM; with `C=C[C@@]1(C)C[C@@H](OC(=O)c2ccccc2)[C@@H]2[C@@]3(C)C=C(OC(C)=O)C(=O)C(C)(C)[C@@H]3C[C@@H](OC(C)=O)[C@@]2(O)C1=O` [ORTHOSIPHOL D], 14.4 µM; with `C=C[C@@]1(C)C[C@@H](OC(=O)c2ccccc2)[C@H]2[C@](O)(C1=O)[C@H](O)C[C@H]1C(C)(C)[C@H](OC(C)=O)[C@H](OC(C)=O)[C@H](OC(=O)c3ccccc3)[C@@]12C` [ORTHOSIPHOL F], 34.5 µM.
Regarding `C=C[C@@]1(C)C[C@@H](O)[C@H]2[C@](O)(C1=O)[C@H](O)C[C@H]1C(C)(C)[C@H](OC(C)=O)[C@H](OC(C)=O)[C@H](OC(=O)c3ccccc3)[C@@]12C` [ORTHOSIPHOL G], inhibition was half-maximal at 145 µM (IC50).
`C=C[C@@]1(C)CC(=O)[C@H]2[C@](O)(C1=O)[C@H](O)C[C@H]1C(C)(C)[C@H](OC(C)=O)[C@H](OC(C)=O)[C@H](OC(=O)c3ccccc3)[C@@]12C` [ORTHOSIPHOL I] displayed an IC50 of 102 µM.
The same measure for `C=C[C@@]1(C)CC(=O)[C@H]2[C@](O)(C1=O)[C@H](OC(C)=O)C[C@H]1C(C)(C)[C@H](OC(C)=O)[C@H](OC(C)=O)[C@H](OC(=O)c3ccccc3)[C@@]12C` [ORTHOSIPHOL J]: 66.3 µM; for `C=C[C@@]1(C)C[C@@H](O)[C@H]2[C@](O)(C1=O)[C@H](OC(C)=O)C[C@H]1C(C)(C)[C@H](OC(=O)c3ccccc3)[C@H](OC(C)=O)[C@H](OC(=O)c3ccccc3)[C@@]12C` [ORTHOSIPHOL O]: 27.7 µM; for `C=C[C@]1(C)C(=O)[C@]2(O)[C@H](OC(C)=O)C[C@H]3C(C)(C)[C@H](OC(C)=O)[C@H](O)[C@H](OC(=O)c4ccccc4)[C@]3(C)[C@H]2[C@H](OC(=O)c2ccccc2)[C@H]1O` [ORTHOSIPHOL R]: 35.7 µM.
With `C=C[C@@]1(C)C[C@@H](OC(=O)c2ccccc2)[C@H]2[C@](O)(C1=O)[C@H](O)C[C@H]1C(C)(C)[C@H](O)[C@H](OC(C)=O)[C@H](OC(=O)c3ccccc3)[C@@]12C` [ORTHOSIPHOL T] the figure was 35.9 µM.
For `C=C[C@@]1(C)C[C@@H](O)[C@H]2[C@](O)(C1=O)[C@H](OC(C)=O)C[C@H]1C(C)(C)[C@H](OC(C)=O)[C@H](OC(C)=O)[C@H](OC(=O)c3ccccc3)[C@@]12C` [ORTHOSIPHOL U], the IC50 was found to be 59.7 µM.
With `C=C[C@@]1(C)C[C@@H](O)[C@H]2[C@](O)(C1=O)[C@H](OC(C)=O)C[C@H]1C(C)(C)[C@H](OC(C)=O)[C@H](O)[C@H](OC(=O)c3ccccc3)[C@@]12C` [ORTHOSIPHOL V] the figure was 54.5 µM.
The same measure for `C=C[C@@]1(C)C[C@@H](O)[C@H]2[C@](O)(C1=O)[C@H](OC(C)=O)C[C@H]1C(C)(C)[C@H](O)[C@H](OC(C)=O)[C@H](OC(=O)c3ccccc3)[C@@]12C` [ORTHOSIPHOL W]: 57.6 µM; for `C=C[C@@]1(C)C[C@@H](O)[C@H]2[C@](O)(C1=O)[C@H](O)C[C@H]1C(C)(C)[C@H](OC(=O)c3ccccc3)[C@H](OC(C)=O)[C@H](OC(=O)c3ccccc3)[C@@]12C` [ORTHOSIPHOL X]: 6.4 µM.
With `C=C[C@@]1(C)C[C@@H](O)[C@@H]2[C@@]3(C)C=C(OC(C)=O)C(=O)C(C)(C)[C@@H]3C[C@@H](OC(C)=O)[C@@]2(O)C1=O` [ORTHOSIPHOL Y] the figure was 37.9 µM.
`C=C[C@@]1(C)CC(=O)[C@H]2[C@](O)(C1=O)[C@H](OC(C)=O)C[C@H]1C(C)(C)[C@H](OC(=O)c3ccccc3)[C@H](OC(C)=O)[C@H](OC(=O)c3ccccc3)[C@@]12C` [ORTHOSIPHONONE A] showed an IC50 of 32.1 µM.
With `C=C[C@@]1(C)C[C@@H](OC(=O)c2ccccc2)[C@@H]2[C@@](C)(CC(=O)O)[C@H](C(C)(C)C(=O)OC)C[C@@H](OC(C)=O)[C@@]2(O)C1=O` [SECOORTHOSIPHOL B] the figure was 127 µM; with `CNC(=N)NCCC[C@H](N)C(=O)O` [TILARGININE], 26 µM.
